In ChEMBL document CHEMBL4813946, “Discovery of novel 4-azaaryl-N-phenylpyrimidin-2-amine derivatives as potent and selective FLT3 inhibitors for acute myeloid leukaemia with FLT3 mutations” (Eur J Med Chem, 2021):
The source made the active and inactive calls. No cut-off for these calls is given here.

What was measured:
[1] = molecular target: CDK7/Cyclin H/MNAT1 (Homo sapiens, UniProt P50613); test: Inhibition of CDK7/cyclin H/MAT1 (unknown origin) using HYSPTSPSYSPTSPSYSPTSPSKKKK-O substrate incubated for 120 mins measured after 40 mins incubation under dark by ADP-glo based luminescence assay; type: protein-complex assay
In short: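 In-house ADP-Glo assay with 2 mM DMSO stocks. Kinases were CDK1/cyclin B at 1 nM, CDK2/cyclin E1 at 10 nM and CDK7/cyclin H/MAT1 at 40 nM. Substrate was histone 1 for CDK1 and CDK2, and a RNA pol II CTD peptide for CDK7. Compound at 8–10 concentrations, 1:3 serial, final DMSO 0.5%. Reactions ran 60–120 min at room temperature, then ADP-Glo reagent 40 min in the dark, then detection reagent 40 min, read by luminescence. Ki was derived from IC50 by Cheng-Prusoff.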

[2] = molecular target: Receptor-type tyrosine-protein kinase FLT3 (Homo sapiens, UniProt P36888, D835Y); test: Inhibition of FLT3 D835Y mutant (unknown origin) incubated for 120 mins by ADP-glo based luminescence assay
[3] = molecular target: Receptor-type tyrosine-protein kinase FLT3 (Homo sapiens, UniProt P36888, F594-R595INSR); test: Inhibition of FLT3 F594_R595insR mutant (unknown origin) incubated for 120 mins by ADP-glo based luminescence assay
[4] = test system: NB-4; test: Antiproliferative activity against human NB-4 cells harboring wild type FLT3 assessed as reduction in cell viability after 72 hrs by resazurin assay; type: functional
In short: (§1)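 Cells seeded and pre-incubated 24 h at 37 °C, 5% CO2, then given a five-fold dilution series of compound (from 10 mM DMSO stock) in medium, in triplicate. Resazurin added after 72 h exposure, 4 h in dark at 37 °C. Fluorescence read at 570/585 nm, normalised to DMSO vehicle. GI50 by non-linear regression; mean ± SD of at least two replicates.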

[5] = test system: K562; test: Antiproliferative activity against human K562 cells harboring FLT3 knockout gene assessed as reduction in cell viability after 72 hrs by resazurin assay; type: functional; in short: as §1
[6] = test system: MV4-11; test: Induction of apoptosis in human MV4-11 cells assessed as necrotic cells at 1 x GI50 concentration incubated for 24 hrs by annexin V-FITC and propidium iodide staining based flow cytometry (reference value: 0.75 %); type: functional
[7] = test system: MV4-11; test: Induction of apoptosis in human MV4-11 cells assessed as viable cells at 1 x GI50 concentration incubated for 24 hrs by annexin V-FITC and propidium iodide staining based flow cytometry (reference value: 84.68 %); type: functional
[8] = test system: MV4-11; test: Induction of apoptosis in human MV4-11 cells assessed as viable cells at 5 x GI50 concentration incubated for 24 hrs by annexin V-FITC and propidium iodide staining based flow cytometry (reference value: 84.68 %); type: functional
[9] = test system: MV4-11; test: Induction of apoptosis in human MV4-11 cells assessed as necrotic cells at 20 x GI50 concentration incubated for 24 hrs by annexin V-FITC and propidium iodide staining based flow cytometry (reference value: 0.75 %); type: functional
[10] = test system: MV4-11; test: Induction of apoptosis in human MV4-11 cells assessed as early apoptotic cells at 1 x GI50 concentration incubated for 48 hrs by annexin V-FITC and propidium iodide staining based flow cytometry (reference value: 1.08 %); type: functional
[11] = test system: MV4-11; test: Induction of apoptosis in human MV4-11 cells assessed as late apoptotic cells at 1 x GI50 concentration incubated for 48 hrs by annexin V-FITC and propidium iodide staining based flow cytometry (reference value: 6.59 %); type: functional
[12] = test system: MV4-11; test: Induction of apoptosis in human MV4-11 cells assessed as viable cells at 5 x GI50 concentration incubated for 48 hrs by annexin V-FITC and propidium iodide staining based flow cytometry (reference value: 91.87 %); type: functional
[13] = test system: MV4-11; test: Induction of apoptosis in human MV4-11 cells assessed as early apoptotic cells at 10 x GI50 concentration incubated for 48 hrs by annexin V-FITC and propidium iodide staining based flow cytometry (reference value: 1.08 %); type: functional
[14] = test system: U-937; test: Induction of apoptosis in human U937 cells assessed as late apoptotic cells at 1 x GI50 concentration incubated for 24 hrs by annexin V-FITC and propidium iodide staining based flow cytometry (reference value: 10.30 %); type: functional
[15] = test system: U-937; test: Induction of apoptosis in human U937 cells assessed as late apoptotic cells at 10 x GI50 concentration incubated for 24 hrs by annexin V-FITC and propidium iodide staining based flow cytometry (reference value: 10.30 %); type: functional
[16] = test system: U-937; test: Induction of apoptosis in human U937 cells assessed as viable cells at 10 x GI50 concentration incubated for 24 hrs by annexin V-FITC and propidium iodide staining based flow cytometry (reference value: 86.80 %); type: functional
[17] = test system: U-937; test: Induction of apoptosis in human U937 cells assessed as late apoptotic cells at 20 x GI50 concentration incubated for 24 hrs by annexin V-FITC and propidium iodide staining based flow cytometry (reference value: […] %); type: functional
[18] = molecular target: Receptor-type tyrosine-protein kinase FLT3 (Homo sapiens) (UniProt P36888); test: Inhibition of FLT3-mediated signalling pathway in human MV4-11 cells assessed as inhibition of S6RP phosphorylation upto 20 x GI50 concentration incubated for 6 hrs by western blot analysis; type: cell-based
In short: (§2)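 Cells lysed in phosphate lysis buffer with protease inhibitors and protein quantified. Western blots probed phospho and total STAT5, AKT, ERK, S6RP and eIF4E, plus full-length and cleaved PARP and caspase-3, with β-actin as loading control. At least two independent experiments.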

[19] = test system: U-937; test: Induction of apoptosis in human U937 cells assessed as necrotic cells at 1 x GI50 concentration incubated for 48 hrs by annexin V-FITC staining based flow cytometry (reference value: 1.16 %); type: functional
[20] = test system: U-937; test: Induction of apoptosis in human U937 cells assessed as early apoptotic cells at 5 x GI50 concentration incubated for 48 hrs by annexin V-FITC staining based flow cytometry (reference value: 2.78%); type: functional
[21] = test system: U-937; test: Induction of apoptosis in human U937 cells assessed as necrotic cells at 5 x GI50 concentration incubated for 48 hrs by annexin V-FITC staining based flow cytometry (reference value: 1.16 %); type: functional
[22] = test system: U-937; test: Induction of apoptosis in human U937 cells assessed as viable cells at 5 x GI50 concentration incubated for 48 hrs by annexin V-FITC staining based flow cytometry (reference value: 86.25 %); type: functional
[23] = test system: U-937; test: Induction of apoptosis in human U937 cells assessed as necrotic cells at 10 x GI50 concentration incubated for 48 hrs by annexin V-FITC staining based flow cytometry (reference value: 1.16 %); type: functional
[24] = test system: U-937; test: Induction of apoptosis in human U937 cells assessed as early apoptotic cells at 20 x GI50 concentration incubated for 48 hrs by annexin V-FITC staining based flow cytometry (reference value: 2.78 %); type: functional
[25] = test system: U-937; test: Induction of apoptosis in human U937 cells assessed as viable cells at 20 x GI50 concentration incubated for 48 hrs by annexin V-FITC staining based flow cytometry (reference value: 86.25%); type: functional
[26] = molecular target: Receptor-type tyrosine-protein kinase FLT3 (Homo sapiens) (UniProt P36888); test: Inhibition of FLT3-mediated signalling pathway in human U-937 cells assessed as inhibition of ERK phosphorylation upto 20 x GI50 concentration incubated for 6 hrs by western blot analysis; type: cell-based; in short: as §2

Sequence of CDK7/Cyclin H/MNAT1 (P51946 whole entry): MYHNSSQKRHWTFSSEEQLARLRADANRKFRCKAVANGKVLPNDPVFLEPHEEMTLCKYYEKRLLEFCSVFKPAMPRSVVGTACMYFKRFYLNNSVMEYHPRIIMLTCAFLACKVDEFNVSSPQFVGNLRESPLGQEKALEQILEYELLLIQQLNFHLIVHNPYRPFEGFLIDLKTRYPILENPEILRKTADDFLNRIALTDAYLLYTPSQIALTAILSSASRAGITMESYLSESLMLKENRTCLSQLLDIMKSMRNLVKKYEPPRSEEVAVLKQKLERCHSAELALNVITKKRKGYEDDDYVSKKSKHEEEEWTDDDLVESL
Sequence of CDK7/Cyclin H/MNAT1 (P50613 whole entry): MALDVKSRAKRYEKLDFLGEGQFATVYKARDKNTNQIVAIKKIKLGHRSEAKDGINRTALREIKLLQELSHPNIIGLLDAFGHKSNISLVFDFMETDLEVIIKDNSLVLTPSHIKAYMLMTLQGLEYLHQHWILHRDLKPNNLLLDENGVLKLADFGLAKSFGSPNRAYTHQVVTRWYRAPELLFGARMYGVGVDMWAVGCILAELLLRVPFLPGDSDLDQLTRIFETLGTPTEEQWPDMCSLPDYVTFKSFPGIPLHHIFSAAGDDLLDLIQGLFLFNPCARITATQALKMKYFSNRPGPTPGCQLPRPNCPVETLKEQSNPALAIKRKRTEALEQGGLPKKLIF
Sequence of CDK7/Cyclin H/MNAT1 (P51948 whole entry, further chain): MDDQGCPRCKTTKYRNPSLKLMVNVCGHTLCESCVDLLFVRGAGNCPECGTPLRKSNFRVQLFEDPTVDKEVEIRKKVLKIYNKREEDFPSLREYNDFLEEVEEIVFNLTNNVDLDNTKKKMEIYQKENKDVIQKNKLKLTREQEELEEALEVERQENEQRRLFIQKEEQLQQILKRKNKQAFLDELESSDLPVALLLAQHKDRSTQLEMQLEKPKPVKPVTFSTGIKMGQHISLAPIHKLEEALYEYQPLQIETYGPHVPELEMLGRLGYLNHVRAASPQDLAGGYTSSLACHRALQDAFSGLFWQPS

Q: How did the Ki [1] turn out when `CC(=O)N1CCN(c2ccc(Nc3nccc(-c4cn(C)c5ncccc45)n3)cc2)CC1` was run?
A: > 5000 nM

Q: What about the Ki [2] of the same compound?
A: 47 nM

Q: What about the Ki [3] of the same compound?
A: 54 nM

Q: What about the GI50 [4] of the same compound?
A: 1060 nM

Q: And the GI50 [5]?
A: > 10000 nM

Q: And the Activity [6]?
A: 1.74%

Q: And the Activity [7]?
A: 81.75%

Q: What about the Activity [8] of the same compound?
A: 79.81%

Q: What about the Activity [9] of the same compound?
A: 20.95%

Q: What about the Activity [10] of the same compound?
A: 2.99%

Q: And the Activity [11]?
A: 6.95%

Q: And the Activity [12]?
A: 86.83%

Q: And the Activity [13]?
A: 2.72%

Q: What about the Activity [14] of the same compound?
A: 7.98%

Q: What about the Activity [15] of the same compound?
A: 10.31%

Q: And the Activity [16]?
A: 85.8%

Q: And the Activity [17]?
A: 1.64%

Q: And the inhibition [18]?
A: Active

Q: What about the Activity [19] of the same compound?
A: 1.4%

Q: And the Activity [20]?
A: 2.55%

Q: What about the Activity [21] of the same compound?
A: 1.19%

Q: And the Activity [22]?
A: 88.11%

Q: What about the Activity [23] of the same compound?
A: 1.57%

Q: And the Activity [24]?
A: 3.44%

Q: What about the Activity [25] of the same compound?
A: 80.33%

Q: And the inhibition [26]?
A: Active
